{
  "source": "ChEMBL document CHEMBL1132226",
  "about": "“1,2,5-Oxadiazole N-oxide derivatives and related compounds as potential antitrypanosomal drugs: structure-activity relationships” (1999)",
  "key": {"Trypanosoma cruzi [1]": {"test_system": "Trypanosoma cruzi", "assay": "In vitro antitrypanosomal activity against Trypanosoma cruzi epimastigotes at dose 25 uM", "format": "functional", "procedure,_shortened": "(§1)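 T. cruzi Tulahuen 2 epimastigotes were grown at 28 °C in axenic BHI-tryptose medium with 10% fetal calf serum. Inocula came from a 10-day stationary culture, starting at 1 × 10⁶ cells/mL. Compound was added from a DMSO stock before inoculation, with final DMSO ≤0.4%; controls had 0.4% DMSO and no drug. Growth was read as A600 daily. Percent inhibition = {1 − [(Ap − A0p)/(Ac − A0c)]} × 100, using day-5 versus day-0 absorbances. Values are the mean of three experiments.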"}, "Trypanosoma cruzi [2]": {"test_system": "Trypanosoma cruzi", "assay": "(§2) The compound was tested in vitro for antitrypanosomal activity against Trypanosoma cruzi epimastigotes at a dose of 25 uM", "format": "functional", "procedure,_shortened": "as §1"}, "Trypanosoma cruzi [3]": {"test_system": "Trypanosoma cruzi", "assay": "as §2"}},
  "data": [
    {"smiles": "CN(C)CCCNC(=O)c1ccc2no[n+]([O-])c2c1", "values": [
      {"measurement": "inhibition at 25 µM", "setting": "Trypanosoma cruzi [1]", "result": 15, "unit": "%"}
    ]},
    {"smiles": "CCCCNC(=O)c1ccc2nonc2c1", "values": [
      {"measurement": "inhibition at 25 µM", "setting": "Trypanosoma cruzi [2]", "result": 0, "unit": "%"}
    ]},
    {"smiles": "O=C(NCCCN1CCOCC1)c1ccc2no[n+]([O-])c2c1", "values": [
      {"measurement": "inhibition at 25 µM", "setting": "Trypanosoma cruzi [1]", "result": 19, "unit": "%"}
    ]},
    {"smiles": "CCN(CC)CCCNC(=O)N/N=C/c1ccc2no[n+]([O-])c2c1", "values": [
      {"measurement": "inhibition at 25 µM", "setting": "Trypanosoma cruzi [1]", "result": 8, "unit": "%"}
    ]},
    {"smiles": "CCCCNC(=O)N/N=C/c1ccc2c(c1)[n+]([O-])c(C#N)c(N)[n+]2[O-]", "values": [
      {"measurement": "inhibition at 25 µM", "setting": "Trypanosoma cruzi [1]", "result": 17, "unit": "%"}
    ]},
    {"smiles": "CCCCNC(=O)N/N=C/c1ccc2c(c1)[n+]([O-])cc[n+]2[O-]", "values": [
      {"measurement": "inhibition at 25 µM", "setting": "Trypanosoma cruzi [1]", "result": 23, "unit": "%"}
    ]},
    {"smiles": "CCCCNC(=O)N/N=C/c1no[n+]([O-])c1C", "values": [
      {"measurement": "inhibition at 25 µM", "setting": "Trypanosoma cruzi [1]", "result": 0, "unit": "%"}
    ]},
    {"smiles": "[O-][n+]1onc(-c2ccccc2)c1CNCCCN1CCOCC1", "values": [
      {"measurement": "inhibition at 25 µM", "setting": "Trypanosoma cruzi [1]", "result": 38, "unit": "%"}
    ]},
    {"smiles": "CCCCCCNC(=O)N/N=C/c1c(-c2ccccc2)no[n+]1[O-]", "values": [
      {"measurement": "inhibition at 25 µM", "setting": "Trypanosoma cruzi [1]", "result": 53, "unit": "%"}
    ]},
    {"smiles": "Cc1c(CNCCCN2CCOCC2)no[n+]1[O-]", "values": [
      {"measurement": "inhibition at 25 µM", "setting": "Trypanosoma cruzi [1]", "result": 0, "unit": "%"}
    ]},
    {"smiles": "O=C(NCCCN1CCCCC1)c1ccc2no[n+]([O-])c2c1", "values": [
      {"measurement": "inhibition at 25 µM", "setting": "Trypanosoma cruzi [1]", "result": 45, "unit": "%"}
    ]},
    {"smiles": "CCCCCCNC(=O)N/N=C/c1ccc2no[n+]([O-])c2c1", "values": [
      {"measurement": "inhibition at 25 µM", "setting": "Trypanosoma cruzi [1]", "result": 55, "unit": "%"}
    ]},
    {"smiles": "CCCCNC(=O)N/N=C/c1ccc2no[n+]([O-])c2c1", "values": [
      {"measurement": "inhibition at 25 µM", "setting": "Trypanosoma cruzi [1]", "result": 45, "unit": "%"}
    ]},
    {"smiles": "CCCCNC(=O)N/N=C/c1c(C)[n+]([O-])c2ccccc2[n+]1[O-]", "values": [
      {"measurement": "inhibition at 25 µM", "setting": "Trypanosoma cruzi [1]", "result": 6, "unit": "%"}
    ]},
    {"smiles": "CCCCCCNC(=O)c1ccc2no[n+]([O-])c2c1", "values": [
      {"measurement": "inhibition at 25 µM", "setting": "Trypanosoma cruzi [1]", "result": 79, "unit": "%"}
    ]},
    {"smiles": "CCCCNC(=O)N/N=C/c1c(-c2ccccc2)no[n+]1[O-]", "values": [
      {"measurement": "inhibition at 25 µM", "setting": "Trypanosoma cruzi [1]", "result": 17, "unit": "%"}
    ]},
    {"smiles": "CCN(CC)CCCNCc1c(-c2ccccc2)no[n+]1[O-]", "values": [
      {"measurement": "inhibition at 25 µM", "setting": "Trypanosoma cruzi [1]", "result": 22, "unit": "%"}
    ]},
    {"smiles": "CCCCNC(=O)c1ccc2no[n+]([O-])c2c1", "values": [
      {"measurement": "inhibition at 25 µM", "setting": "Trypanosoma cruzi [1]", "result": 90, "unit": "%"}
    ]},
    {"smiles": "Cc1c(CNCCCN2CCCCC2)no[n+]1[O-]", "values": [
      {"measurement": "inhibition at 25 µM", "setting": "Trypanosoma cruzi [1]", "result": 0, "unit": "%"}
    ]},
    {"smiles": "CCCCNCc1ccc2no[n+]([O-])c2c1", "values": [
      {"measurement": "inhibition at 25 µM", "setting": "Trypanosoma cruzi [1]", "result": 21, "unit": "%"}
    ]},
    {"smiles": "CCCCNC(=O)N/N=C/c1ccc2nonc2c1", "values": [
      {"measurement": "inhibition at 25 µM", "setting": "Trypanosoma cruzi [1]", "result": 0, "unit": "%"}
    ]},
    {"smiles": "CCCCNC(=O)NNCc1ccc2no[n+]([O-])c2c1", "values": [
      {"measurement": "inhibition at 25 µM", "setting": "Trypanosoma cruzi [1]", "result": 55, "unit": "%"}
    ]},
    {"smiles": "CCCCCCNC(=O)c1ccc2nonc2c1", "values": [
      {"measurement": "inhibition at 25 µM", "setting": "Trypanosoma cruzi [2]", "result": 10, "unit": "%"}
    ]},
    {"smiles": "CCN(CC)CCCNC(=O)c1ccc2no[n+]([O-])c2c1", "values": [
      {"measurement": "inhibition at 25 µM", "setting": "Trypanosoma cruzi [1]", "result": 17, "unit": "%"}
    ]},
    {"smiles": "CCCCNC(=O)N/N=C/c1ccc2c(c1)[n+]([O-])c(C)c(C)[n+]2[O-]", "values": [
      {"measurement": "inhibition at 25 µM", "setting": "Trypanosoma cruzi [1]", "result": 0, "unit": "%"}
    ]},
    {"smiles": "CCCCCCNC(=O)N/N=C/c1no[n+]([O-])c1C", "values": [
      {"measurement": "inhibition at 25 µM", "setting": "Trypanosoma cruzi [1]", "result": 3, "unit": "%"}
    ]},
    {"smiles": "CN(C)CCCNC(=O)N/N=C/c1ccc2no[n+]([O-])c2c1", "values": [
      {"measurement": "inhibition at 25 µM", "setting": "Trypanosoma cruzi [1]", "result": 11, "unit": "%"}
    ]},
    {"smiles": "CC1CS(=O)(=O)CCN1/N=C/c1ccc([N+](=O)[O-])o1", "note": "(stereo not drawn) [NIFURTIMOX]", "values": [
      {"measurement": "inhibition at 25 µM", "setting": "Trypanosoma cruzi [3]", "result": 100, "unit": "%"}
    ]}
  ]
}
